Legend:
[1] = target: T1, Glycogen [starch] synthase, muscle (Homo sapiens) (UniProt P13807); test: Activation of human recombinant muscle GYS1 expressed in insect sf9 cells using glycogen and UDP-glucose as substrates assessed as concentration required to 200% activation by spectrophotometry
T1 sequence (whole entry): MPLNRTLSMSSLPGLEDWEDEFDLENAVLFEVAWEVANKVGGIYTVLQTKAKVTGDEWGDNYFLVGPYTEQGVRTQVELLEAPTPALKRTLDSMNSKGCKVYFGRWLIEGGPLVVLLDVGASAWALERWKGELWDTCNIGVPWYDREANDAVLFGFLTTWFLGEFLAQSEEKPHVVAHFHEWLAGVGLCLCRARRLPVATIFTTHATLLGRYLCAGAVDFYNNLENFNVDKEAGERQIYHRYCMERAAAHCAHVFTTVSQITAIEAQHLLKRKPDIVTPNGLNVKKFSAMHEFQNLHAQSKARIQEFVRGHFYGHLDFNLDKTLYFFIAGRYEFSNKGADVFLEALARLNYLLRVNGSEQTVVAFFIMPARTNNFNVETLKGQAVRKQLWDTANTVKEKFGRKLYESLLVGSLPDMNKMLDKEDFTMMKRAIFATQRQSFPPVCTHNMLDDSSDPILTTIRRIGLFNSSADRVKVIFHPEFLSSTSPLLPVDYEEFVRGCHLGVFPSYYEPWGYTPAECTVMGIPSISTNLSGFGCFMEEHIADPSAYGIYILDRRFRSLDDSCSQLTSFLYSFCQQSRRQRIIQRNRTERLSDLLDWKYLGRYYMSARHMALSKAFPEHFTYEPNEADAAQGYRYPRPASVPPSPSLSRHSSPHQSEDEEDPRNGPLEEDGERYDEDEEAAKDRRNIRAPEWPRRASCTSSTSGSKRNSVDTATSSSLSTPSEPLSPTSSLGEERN
In short: (§1)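 Recombinant human muscle GYS1 (partially purified from sf9 cells) is read in a pyruvate kinase/lactate dehydrogenase-coupled assay at room temperature. Compounds are diluted in 30 mM glycylglycine pH 7.3, 40 mM KCl, 20 mM MgCl2, 9.2% DMSO, ±20 mM glucose-6-phosphate. The substrate mix holds glycogen, UDP-glucose, PEP and NADH, all as solution concentrations. NADH loss is read at 340 nm every 3 min for 15 min. EC50 is half-maximal activation, SC200 is the concentration doubling activity, and dose-response runs are in triplicate.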

[2] = target: T1, Glycogen [starch] synthase, muscle (Homo sapiens); test: Activation of human recombinant muscle GYS1 expressed in insect sf9 cells using glycogen and UDP-glucose as substrates at 75 uM by spectrophotometry relative to control
In short: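 Same coupled GYS1 assay (sf9-derived human muscle enzyme, PK/LDH coupling, NADH absorbance at 340 nm read every 3 min over 15 min, room temperature). Activation is expressed as fold increase over control at the highest concentration tested.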

[3] = target: T2, Glycogen [starch] synthase, muscle (Homo sapiens, UniProt P13807); test: Activation of human recombinant muscle GYS1 expressed in insect sf9 cells using glycogen and UDP-glucose as substrates by spectrophotometry; in short: as §1
T2 sequence (P13807 whole entry): T1 sequence (whole entry)

[4] = AUC in C57 mouse at 10 mg/kg, po; format: ADME, organism-based; parameters: dose 10 mg/kg, route oral; conditions: plasma
In short: (§2)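 C57 mice get a single oral dose of 10 mg/kg as an aqueous suspension in 0.1 M phosphate buffer, pH 7.4, containing 10% PEG 400 by volume. Plasma exposure is measured and reported as Cmax and AUC.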

[5] = Cmax in C57 mouse at 10 mg/kg, po; format: ADME, organism-based; parameters: dose 10 mg/kg, route oral; conditions: in vivo; in short: as §2
[6] = system: Mus musculus; test: Drug metabolism in po dosed C57 mouse assessed as conversion to ortho-aminobenzoic acid in plasma; format: ADME, organism-based; conditions: in vivo

`O=c1c2cccc(COc3ccc(-c4cc(F)c(F)cc4F)cc3)c2[nH]n1C[C@H](O)CO` showed an Activity [1] of 0.41 µM, a fold change (FC) [2] of 3 and an EC50 [3] of 580 nM.

For `COc1cc(F)c(F)cc1-c1ccc(OCc2cccc3c(=O)n(-c4ccc(F)cc4)[nH]c23)cc1`, the Activity [1] was 2.01 µM, the fold change (FC) [2] was 2.8 and the EC50 [3] was 1370 nM.

Compound `O=c1c2cccc(COc3ccc(-c4cc(F)c(F)cc4Cl)cc3)c2[nH]n1C[C@H](O)CO` has an Activity [1] of 0.16 µM, a fold change (FC) [2] of 3.5 and an EC50 [3] of 300 nM.

In the case of `COc1cc(F)c(F)cc1-c1ccc(OCc2cccc(C(=O)N(C)CC(O)CO)c2)cc1` (stereo unspecified), the fold change (FC) [2] is reported as 6.6 and the EC50 [3] is reported as 10300 nM.

With `Cn1[nH]c2c(COc3ccc(-c4cc(F)c(F)cc4F)cc3)cccc2c1=O` the Activity [1] was 0.49 µM, the AUC [4] was 746 ng·h/mL and the Cmax [5] was 254 ng/mL. For the same compound, the fold change (FC) [2] was 6.8 and the EC50 [3] was 1780 nM.

`COc1cc(F)c(F)cc1-c1ccc(OCc2cccc(C(=O)N(C)CCO)c2)cc1` showed a fold change (FC) [2] of 7.3 and an EC50 [3] of 4100 nM.

`O=c1c2cccc(COc3ccc(-c4cc(F)c(F)cc4F)cc3)c2[nH]n1-c1cccnc1` gave an Activity [1] of 2.75 µM, a fold change (FC) [2] of 5.8 and an EC50 [3] of 4010 nM.

`Cc1cc(F)c(F)cc1-c1ccc(OCc2cccc3c(=O)n(C[C@@H](O)CO)[nH]c23)cc1` showed an Activity [1] of 0.1 µM, a fold change (FC) [2] of 3 and an EC50 [3] of 230 nM.

For `COc1cc(F)c(F)cc1-c1ccc(OCc2cccc3c(=O)n(C)[nH]c23)cc1`, the Activity [1] was 0.07 µM, the fold change (FC) [2] was 5.4 and the EC50 [3] was 320 nM.

Compound `COc1cc(F)c(F)cc1-c1ccc(OCc2cccc3c(=O)n(C[C@H](O)CO)[nH]c23)cc1` has an Activity [1] of 0.07 µM, a fold change (FC) [2] of 3.3 and an EC50 [3] of 250 nM.

`O=c1c2cccc(COc3ccc(-c4cc(F)c(F)cc4Cl)cc3)c2[nH]n1-c1cccnc1` gave an Activity [1] of 1.14 µM, a fold change (FC) [2] of 6.1 and an EC50 [3] of 1860 nM.

`COc1cc(F)c(F)cc1-c1ccc(OCc2cccc(C(=O)N(C)CC(=O)O)c2)cc1` showed a fold change (FC) [2] of 6.8 and an EC50 [3] of 100 nM.

In the case of `COc1cc(F)c(F)cc1-c1ccc(OCc2cccc3c(=O)n(CC(=O)O)[nH]c23)cc1`, the Activity [1] is reported as 0.06 µM, the fold change (FC) [2] is reported as 3.2 and the EC50 [3] is reported as 200 nM.

`O=c1c2cccc(COc3ccc(-c4cc(F)c(F)cc4F)cc3)c2[nH]n1C[C@@H](O)CO` showed an Activity [1] of 0.32 µM, a fold change (FC) [2] of 3.3 and an EC50 [3] of 680 nM.

`O=c1c2cccc(COc3ccc(-c4cc(F)c(F)cc4Cl)cc3)c2[nH]n1C[C@@H](O)CO` showed an Activity [1] of 0.25 µM, a fold change (FC) [2] of 3.6 and an EC50 [3] of 260 nM.

`Cc1cc(F)c(F)cc1-c1ccc(OCc2cccc3c(=O)n(-c4ccc(F)cc4)[nH]c23)cc1` gave an Activity [1] of 1.86 µM, a fold change (FC) [2] of 2.5 and an EC50 [3] of 1470 nM.

For `O=c1o[nH]c2c(COc3ccc(-c4cc(F)c(F)cc4F)cc3)cccc12`, the Activity [1] was 0.41 µM, the Drug metabolism [6] was “Active” and the fold change (FC) [2] was 4. The EC50 [3] was 1000 nM.

Compound `Cc1cc(F)c(F)cc1-c1ccc(OCc2cccc3c(=O)n(C)[nH]c23)cc1` has an Activity [1] of 0.13 µM, a fold change (FC) [2] of 3 and an EC50 [3] of 240 nM.

In the case of `O=C(O)[C@@H]1CCCN1C(=O)c1ccc(COc2ccc(-c3ccccc3)cc2)o1`, the fold change (FC) [2] is reported as 5.8 and the EC50 [3] is reported as 15100 nM.

For `Cc1cc(F)c(F)cc1-c1ccc(OCc2cccc3c(=O)n(CC(=O)O)[nH]c23)cc1`, the Activity [1] was 0.33 µM, the fold change (FC) [2] was 3.7 and the EC50 [3] was 420 nM.

With `COc1cc(F)c(F)cc1-c1ccc(OCc2cccc(C(=O)N3CCC[C@H]3C(=O)O)c2)cc1` the fold change (FC) [2] was 5.4 and the EC50 [3] was 140 nM.

`COCCn1[nH]c2c(COc3ccc(-c4cc(F)c(F)cc4F)cc3)cccc2c1=O` gave an Activity [1] of 0.52 µM, a fold change (FC) [2] of 3 and an EC50 [3] of 790 nM.

Work on `O=C(O)Cn1[nH]c2c(COc3ccc(-c4cc(F)c(F)cc4F)cc3)cccc2c1=O` yielded an Activity [1] of 0.69 µM, a fold change (FC) [2] of 3.6 and an EC50 [3] of 1200 nM.

In the case of `COCCn1[nH]c2c(COc3ccc(-c4cc(F)c(F)cc4OC)cc3)cccc2c1=O`, the Activity [1] is reported as 0.11 µM, the fold change (FC) [2] is reported as 4.4 and the EC50 [3] is reported as 370 nM.

`O=c1c2cccc(COc3ccc(-c4cc(F)c(F)cc4F)cc3)c2[nH]n1CCO` showed an Activity [1] of 0.22 µM, an AUC [4] of 3590 ng·h/mL and a Cmax [5] of 1350 ng/mL. The fold change (FC) [2] was 5.5 and the EC50 [3] was 770 nM.

Work on `Cc1cc(F)c(F)cc1-c1ccc(OCc2cccc3c(=O)n(C[C@H](O)CO)[nH]c23)cc1` yielded an Activity [1] of 0.11 µM, a fold change (FC) [2] of 3.3 and an EC50 [3] of 340 nM.

`COc1cc(F)c(F)cc1-c1ccc(OCc2cccc3c(=O)n(C[C@@H](O)CO)[nH]c23)cc1` gave an Activity [1] of 0.06 µM, a fold change (FC) [2] of 3.1 and an EC50 [3] of 270 nM.

Source: ChEMBL document CHEMBL2380243, “Design and synthesis of 2-N-substituted indazolone derivatives as non-carboxylic acid glycogen synthase activators” (Bioorg Med Chem Lett, 2013)
